ChEMBL document CHEMBL3352171, “Synthesis and biological evaluation of andrographolide analogues as anti-cancer agents” (Eur J Med Chem, 2014)
The source made the active and inactive calls. No cut-off for these calls is given here.

Assays:
HEK293 [1] = assay: Cytotoxicity against HEK293 cells after 48 hrs by MTT assay; type: functional; settings: Homo sapiens, HEK293, 48 h; read-out: LC50 (the source's name)
Procedure, shortened: (§1)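 Cells seeded at 10,000 per well and exposed to increasing compound concentrations for 48 h. After a PBS wash, MTT (2.5 mg/mL) was added for 6 h at 37 °C, then detergent (10% NP-40, 4 mM HCl), and absorbance was read at 570 nm. LC50 is the concentration causing 50% cell death. Values are means of three independent experiments.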

[2] = Retention time of the compound by HPLC method; type: physicochemical
Vero = assay: Cytotoxicity against african green monkey Vero cells after 48 hrs by MTT assay; type: cell-based; settings: chlorocebus sabaeus; procedure, shortened: as §1
HEK293 [3] = assay: Increase in p53 expression in p53 deficient HEK293 cells at LC50 level after 48 hrs by Western blot method; type: functional, cell-based; settings: Homo sapiens
HEK293 [4] = assay: Induction of cell cycle arrest in HEK293 cells assessed as accumulation at G1 phase at 20 uM after 48 hrs by propidium iodide staining based flow cytometry (reference value: 53.21 +/- 0.8%); type: functional, Homo sapiens
[5] = Binding affinity to GC-28 DNA (unknown origin) minor groove by DAPI staining based spectrophotometry
Procedure, shortened: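 DAPI–DNA complex fluorescence read at 460 nm emission band; test compound added to the preformed complex and loss of fluorescence followed.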

HEK293 [6] = assay: Induction of apoptosis in HEK293 cells at 20 uM after 48 hrs by propidium iodide staining based flow cytometry (reference value: 24.26 +/- 0.8%); type: functional, Homo sapiens
HEK293 [7] = assay: Reduction in NFkappaB expression in p53 deficient HEK293 cells at LC50 level after 48 hrs by Western blot method; type: functional, cell-based; settings: Homo sapiens
HEK293 [8] = assay: Induction of cell cycle arrest in HEK293 cells assessed as accumulation at S phase at 5 uM after 48 hrs by propidium iodide staining based flow cytometry (reference value: 19.9 +/- 0.5%); type: functional, Homo sapiens
HEK293 [9] = assay: Induction of cell cycle arrest in HEK293 cells assessed as accumulation at S phase at 10 uM after 48 hrs by propidium iodide staining based flow cytometry (reference value: 19.9 +/- 0.5%); type: functional, Homo sapiens
HEK293 [10] = assay: Induction of cell cycle arrest in HEK293 cells assessed as accumulation at G2/M phase at 10 uM after 48 hrs by propidium iodide staining based flow cytometry (reference value: 2.63 +/- 0.7%); type: functional, Homo sapiens
[11] = Cytotoxicity against human MCF10A cells after 48 hrs by MTT assay; type: cell-based; settings: mcf-10a; procedure, shortened: as §1
HEK293 [12] = assay: Increase in p53 expression in HEK293 cells at LC50 level after 48 hrs by Western blot method; type: functional, cell-based; settings: Homo sapiens
HEK293 [13] = assay: Induction of cell cycle arrest in HEK293 cells assessed as accumulation at G1 phase at 10 uM after 48 hrs by propidium iodide staining based flow cytometry (reference value: 53.21 +/- 0.8%); type: functional, Homo sapiens
HEK293 [14] = assay: Induction of apoptosis in HEK293 cells at 15 uM after 48 hrs by propidium iodide staining based flow cytometry (reference value: 24.26 +/- 0.8%); type: functional, Homo sapiens
HEK293 [15] = assay: Induction of cell cycle arrest in HEK293 cells assessed as accumulation at G2/M phase at 20 uM after 48 hrs by propidium iodide staining based flow cytometry (reference value: 2.63 +/- 0.7%); type: functional, Homo sapiens
HEK293 [16] = assay: Induction of cell cycle arrest in HEK293 cells assessed as accumulation at S phase at 15 uM after 48 hrs by propidium iodide staining based flow cytometry (reference value: 19.9 +/- 0.5%); type: functional, Homo sapiens
HEK293 [17] = assay: Increase in caspase-3 expression in HEK293 cells at LC50 level after 48 hrs by immunocytochemistry; type: functional, cell-based; settings: Homo sapiens
HEK293 [18] = assay: Increase in Bax expression in p53 deficient HEK293 cells at LC50 level after 48 hrs by Western blot method; type: functional, cell-based; settings: Homo sapiens
HEK293 [19] = assay: Induction of apoptosis in HEK293 cells at 5 uM after 48 hrs by propidium iodide staining based flow cytometry (reference value: 24.26 +/- 0.8%); type: functional, Homo sapiens
HEK293 [20] = assay: Induction of apoptosis in HEK293 cells at 10 uM after 48 hrs by propidium iodide staining based flow cytometry (reference value: 24.26 +/- 0.8%); type: functional, Homo sapiens
HEK293 [21] = assay: Increase in PARP cleavage in HEK293 cells at LC50 level after 48 hrs by Western blot method; type: functional, cell-based; settings: Homo sapiens
HEK293 [22] = assay: Induction of apoptosis in HEK293 cells at 20 uM after 48 hrs by propidium iodide staining based flow cytometry relative to untreated control; type: functional, Homo sapiens
HEK293 [23] = assay: Induction of cell cycle arrest in HEK293 cells assessed as accumulation at G2/M phase at 5 uM after 48 hrs by propidium iodide staining based flow cytometry (reference value: 2.63 +/- 0.7%); type: functional, Homo sapiens
[24] = molecular target: T1, Nuclear factor NF-kappa-B complex (Homo sapiens) (UniProt Q00653+P19838+Q04206); assay: Inhibition of NFkappaB (unknown origin) expressed in HEK293 cells assessed as reduction in transcriptional activity after 48 hrs by luciferase reporter gene assay; type: cell-based
T1 sequence (P19838 whole entry, looked up): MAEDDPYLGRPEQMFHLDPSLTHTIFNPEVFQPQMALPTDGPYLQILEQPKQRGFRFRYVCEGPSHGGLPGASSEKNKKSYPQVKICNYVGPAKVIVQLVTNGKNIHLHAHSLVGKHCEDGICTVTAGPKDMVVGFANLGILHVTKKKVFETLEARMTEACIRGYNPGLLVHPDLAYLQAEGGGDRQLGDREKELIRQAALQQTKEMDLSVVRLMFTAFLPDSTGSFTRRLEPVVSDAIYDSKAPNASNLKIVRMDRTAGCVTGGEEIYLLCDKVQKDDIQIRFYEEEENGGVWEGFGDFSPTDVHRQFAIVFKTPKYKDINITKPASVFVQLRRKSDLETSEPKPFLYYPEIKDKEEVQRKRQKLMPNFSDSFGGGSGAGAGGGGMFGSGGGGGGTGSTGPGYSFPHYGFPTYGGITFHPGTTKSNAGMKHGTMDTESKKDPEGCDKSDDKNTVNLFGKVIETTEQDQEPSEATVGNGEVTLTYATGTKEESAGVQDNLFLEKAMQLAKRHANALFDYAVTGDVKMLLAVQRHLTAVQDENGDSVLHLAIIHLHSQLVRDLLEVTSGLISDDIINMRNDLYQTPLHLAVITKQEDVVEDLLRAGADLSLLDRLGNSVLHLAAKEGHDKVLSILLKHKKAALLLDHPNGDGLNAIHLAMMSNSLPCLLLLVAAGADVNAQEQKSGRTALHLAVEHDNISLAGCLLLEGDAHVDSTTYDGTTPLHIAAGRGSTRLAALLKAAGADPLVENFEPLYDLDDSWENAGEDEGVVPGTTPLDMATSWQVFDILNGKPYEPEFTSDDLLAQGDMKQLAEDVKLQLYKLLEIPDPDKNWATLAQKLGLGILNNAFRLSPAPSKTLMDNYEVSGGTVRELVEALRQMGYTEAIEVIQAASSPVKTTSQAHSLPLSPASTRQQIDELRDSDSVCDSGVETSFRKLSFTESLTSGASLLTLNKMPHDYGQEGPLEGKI
T1 sequence (Q00653 whole entry, looked up): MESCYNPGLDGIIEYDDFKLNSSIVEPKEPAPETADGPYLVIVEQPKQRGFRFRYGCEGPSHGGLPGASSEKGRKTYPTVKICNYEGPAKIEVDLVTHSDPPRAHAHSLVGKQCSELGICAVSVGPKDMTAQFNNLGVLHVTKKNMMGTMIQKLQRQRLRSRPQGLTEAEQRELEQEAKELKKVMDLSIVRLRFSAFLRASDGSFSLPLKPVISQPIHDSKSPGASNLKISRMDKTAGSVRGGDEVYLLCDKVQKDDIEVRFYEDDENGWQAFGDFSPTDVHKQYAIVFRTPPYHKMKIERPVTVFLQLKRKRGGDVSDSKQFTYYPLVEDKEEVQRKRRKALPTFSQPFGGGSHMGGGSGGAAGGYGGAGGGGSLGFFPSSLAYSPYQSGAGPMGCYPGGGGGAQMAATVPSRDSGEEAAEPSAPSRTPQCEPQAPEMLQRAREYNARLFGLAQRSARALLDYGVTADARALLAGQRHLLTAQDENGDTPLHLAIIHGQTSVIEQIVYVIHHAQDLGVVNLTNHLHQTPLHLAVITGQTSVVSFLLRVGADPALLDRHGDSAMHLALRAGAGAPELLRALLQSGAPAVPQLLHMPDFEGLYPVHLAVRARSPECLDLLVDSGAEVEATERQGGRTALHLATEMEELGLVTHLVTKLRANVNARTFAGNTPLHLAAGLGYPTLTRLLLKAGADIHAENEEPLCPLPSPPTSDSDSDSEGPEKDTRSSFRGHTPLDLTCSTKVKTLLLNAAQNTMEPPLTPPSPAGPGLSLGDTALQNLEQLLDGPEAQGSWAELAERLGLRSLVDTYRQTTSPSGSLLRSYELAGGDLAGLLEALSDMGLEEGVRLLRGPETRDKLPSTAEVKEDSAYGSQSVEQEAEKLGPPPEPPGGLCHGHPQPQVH
T1 sequence (Q04206 whole entry, looked up): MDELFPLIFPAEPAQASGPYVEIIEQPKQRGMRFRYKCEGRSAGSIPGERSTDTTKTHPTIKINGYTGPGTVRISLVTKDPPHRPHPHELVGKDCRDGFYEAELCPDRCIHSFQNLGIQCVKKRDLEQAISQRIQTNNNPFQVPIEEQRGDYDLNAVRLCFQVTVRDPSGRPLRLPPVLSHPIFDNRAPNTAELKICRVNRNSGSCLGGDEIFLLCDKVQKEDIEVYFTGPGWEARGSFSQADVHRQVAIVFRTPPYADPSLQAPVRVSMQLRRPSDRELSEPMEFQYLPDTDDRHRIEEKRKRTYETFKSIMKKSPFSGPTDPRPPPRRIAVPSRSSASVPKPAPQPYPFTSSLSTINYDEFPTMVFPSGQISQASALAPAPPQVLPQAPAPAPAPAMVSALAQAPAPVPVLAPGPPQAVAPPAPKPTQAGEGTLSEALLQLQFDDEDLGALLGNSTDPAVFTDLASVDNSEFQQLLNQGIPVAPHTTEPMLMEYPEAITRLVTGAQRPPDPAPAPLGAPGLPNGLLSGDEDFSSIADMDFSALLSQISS
Procedure, shortened: (§2)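 HEK-293 at 70% confluence transfected by calcium phosphate with NF-kB luciferase ([…]) and b-Gal ([…]) plasmids, 6–8 h, then fresh serum medium 12 h; treated 48 h, lysed, luciferase read and normalized to b-galactosidase. Three independent experiments.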

HEK293 [25] = assay: Induction of cell cycle arrest in HEK293 cells assessed as accumulation at S phase at 20 uM after 48 hrs by propidium iodide staining based flow cytometry (reference value: 19.9 +/- 0.5%); type: functional, Homo sapiens
HEK293 [26] = assay: Induction of cell death in HEK293 cells at 15 to 20 uM after 48 hrs by DAPI staining based fluorescence microscopy; type: functional; settings: Homo sapiens
HEK293 [27] = assay: Increase in PARP cleavage in p53 deficient HEK293 cells at LC50 level after 48 hrs by Western blot method; type: functional, cell-based; settings: Homo sapiens
HEK293 [28] = assay: Reduction in NFkappaB expression in HEK293 cells at LC50 level after 48 hrs by Western blot method; type: functional, cell-based; settings: Homo sapiens
HEK293 [29] = assay: Induction of cell cycle arrest in HEK293 cells assessed as accumulation at G1 phase at 5 uM after 48 hrs by propidium iodide staining based flow cytometry (reference value: 53.21 +/- 0.8%); type: functional, Homo sapiens
HEK293 [30] = assay: Increase in Bax expression in HEK293 cells at LC50 level after 48 hrs by Western blot method; type: functional, cell-based; settings: Homo sapiens
HEK293 [31] = assay: Induction of cell cycle arrest in HEK293 cells assessed as accumulation at G1 phase at 15 uM after 48 hrs by propidium iodide staining based flow cytometry (reference value: 53.21 +/- 0.8%); type: functional, Homo sapiens
HEK293 [32] = assay: Reduction in Bcl-xL expression in HEK293 cells at LC50 level after 48 hrs by Western blot method; type: functional, cell-based; settings: Homo sapiens
HEK293 [33] = assay: Reduction in Bcl-xL expression in p53 deficient HEK293 cells at LC50 level after 48 hrs by Western blot method; type: functional, cell-based; settings: Homo sapiens
MCF7 = assay: Cytotoxicity against human MCF7 cells after 48 hrs by MTT assay; type: functional; settings: MCF7, 48 h, read-out: LC50 (the source's name); procedure, shortened: as §1
HEK293 [34] = assay: Induction of apoptosis in HEK293 cells at 5 to 20 uM after 48 hrs by DAPI staining based fluorescence microscopy; type: functional, cell-based; settings: Homo sapiens
[35] = molecular target: T1, Nuclear factor NF-kappa-B complex (Homo sapiens); assay: Inhibition of NFkappaB (unknown origin) expressed in HEK293 cells assessed as reduction in transcriptional activity at 10 uM after 48 hrs by luciferase reporter gene assay; type: cell-based; procedure, shortened: as §2
HEK293 [36] = assay: Induction of apoptosis in HEK293 cells assessed as apoptotic nuclei formation at 10 uM after 48 hrs by DAPI staining based fluorescence microscopy; type: functional, cell-based; settings: Homo sapiens
HEK293 [37] = assay: Induction of cell cycle arrest in HEK293 cells assessed as accumulation at G2/M phase at 15 uM after 48 hrs by propidium iodide staining based flow cytometry (reference value: 2.63 +/- 0.7%); type: functional, Homo sapiens

C[C@]1(CO)[C@H]2CC[C@@]3(CO3)[C@@H](C/C=C3/C(=O)OC[C@H]3OC(=O)CBr)[C@]2(C)CC[C@H]1O
CC50 (HEK293 [1]): 16 µM | Retention_time [2]: 27.8 min | LC50 (Vero): 29 µM

C[C@]1(CO)[C@H]2CC[C@]3(CO3)[C@@H](C/C=C3/C(=O)OC[C@H]3OC(=O)CI)[C@]2(C)CC[C@H]1O
CC50 (HEK293 [1]): 25 µM | Retention_time [2]: 30.2 min | LC50 (Vero): 42 µM

C[C@]1(CO)[C@H]2CC[C@@]3(CO3)[C@@H](C/C=C3/C(=O)OC[C@H]3OC(=O)CI)[C@]2(C)CC[C@H]1O
Activity (HEK293 [3]): inactive | Activity (HEK293 [4]): 5.37% | Activity [5]: Active | Activity (HEK293 [6]): 92.93% | Activity (HEK293 [7]): inactive | Activity (HEK293 [8]): 9.87% | Activity (HEK293 [9]): 4.98% | Activity (HEK293 [10]): 1.41% | LC50 [11]: > 40 µM | Activity (HEK293 [12]): Active | Activity (HEK293 [13]): 15.61% | CC50 (HEK293 [1]): 12 µM | Activity (HEK293 [14]): 79.55% | Activity (HEK293 [15]): 0.52% | Activity (HEK293 [16]): 4.63% | Activity (HEK293 [17]): Active | Activity (HEK293 [18]): inactive | Activity (HEK293 [19]): 62.05% | Retention_time [2]: 31.4 min | Activity (HEK293 [20]): 77.99% | Activity (HEK293 [21]): Active | fold change (FC) (HEK293 [22]): >6 | Activity (HEK293 [23]): 2.7% | inhibition [24]: Dose-dependent effect | Activity (HEK293 [25]): 1.18% | Activity (HEK293 [26]): Active | Activity (HEK293 [27]): inactive | Activity (HEK293 [28]): Active | Activity (HEK293 [29]): 25.38% | Activity (HEK293 [30]): Active | Activity (HEK293 [31]): 14.98% | Activity (HEK293 [32]): Active | Activity (HEK293 [33]): inactive | CC50 (MCF7): 7 µM | Activity (HEK293 [34]): Dose-dependent effect | LC50 (Vero): 30 µM | fold change (FC) [35]: 5 | Activity (HEK293 [36]): Active | Activity (HEK293 [37]): 1.31%

C[C@]1(CO)[C@H]2CC[C@]3(CO3)[C@@H](C/C=C3/C(=O)OC[C@H]3OC(=O)CBr)[C@]2(C)CC[C@H]1O
CC50 (HEK293 [1]): 24 µM | Retention_time [2]: 27.2 min | LC50 (Vero): 32 µM

COc1cc([C@@H]2c3cc4c(cc3[C@@H](O[C@@H]3O[C@@H]5CO[C@@H](C)O[C@H]5[C@H](O)[C@H]3O)[C@H]3COC(=O)[C@H]23)OCO4)cc(OC)c1O [ETOPOSIDE]
CC50 (HEK293 [1]): 18 µM | LC50 (Vero): 28 µM

C=C1CC[C@@H]2[C@](C)(CO)[C@H](O)CC[C@@]2(C)[C@@H]1C/C=C1/C(=O)OC[C@H]1OC(=O)CCl
CC50 (HEK293 [1]): 20 µM | Retention_time [2]: 23.2 min | LC50 (Vero): 25 µM

C[C@]1(CO)[C@H]2CC[C@]3(CO3)[C@@H](C/C=C3/C(=O)OC[C@H]3OC(=O)CCl)[C@]2(C)CC[C@H]1O
CC50 (HEK293 [1]): 18 µM | Retention_time [2]: 36.5 min | LC50 (Vero): 43 µM

C=C1CC[C@@H]2[C@]3(C)COC(C)(C)O[C@@H]3CC[C@@]2(C)[C@@H]1C/C=C1/C(=O)OC[C@H]1OC(=O)CBr
CC50 (HEK293 [1]): 17 µM | LC50 (Vero): 36 µM

O=c1[nH]cc(F)c(=O)[nH]1 [FLUOROURACIL]
CC50 (HEK293 [1]): 25 µM

C=C1CC[C@@H]2[C@]3(C)COC(C)(C)O[C@@H]3CC[C@@]2(C)[C@@H]1C/C=C1/C(=O)OC[C@H]1OC(=O)CCl
CC50 (HEK293 [1]): 19 µM | LC50 (Vero): 42 µM

C[C@]1(CO)[C@H]2CC[C@@]3(CO3)[C@@H](C/C=C3/C(=O)OC[C@H]3OC(=O)CCl)[C@]2(C)CC[C@H]1O
CC50 (HEK293 [1]): 31 µM | Retention_time [2]: 37.1 min | LC50 (Vero): 37 µM

C=C1CC[C@@H]2[C@]3(C)COC(C)(C)O[C@@H]3CC[C@@]2(C)[C@@H]1C/C=C1/C(=O)OC[C@H]1OC(=O)CI
CC50 (HEK293 [1]): 20 µM | LC50 (Vero): 48 µM

C=C1CC[C@@H]2[C@](C)(CO)[C@H](O)CC[C@@]2(C)[C@@H]1C/C=C1/C(=O)OC[C@H]1O [ANDROGRAPHOLIDE]
Activity (HEK293 [3]): inactive | Activity (HEK293 [7]): inactive | LC50 [11]: > 40 µM | Activity (HEK293 [12]): Active | CC50 (HEK293 [1]): 25 µM | Activity (HEK293 [17]): Active | Activity (HEK293 [18]): inactive | Activity (HEK293 [21]): Active | Activity (HEK293 [27]): inactive | Activity (HEK293 [28]): Active | Activity (HEK293 [30]): Active | Activity (HEK293 [32]): Active | Activity (HEK293 [33]): inactive | CC50 (MCF7): 16 µM | LC50 (Vero): < 40 µM
